Assay results reported in ChEMBL document CHEMBL1152191, “Identification and optimization of N3,N6-diaryl-1H-pyrazolo[3,4-d]pyrimidine-3,6-diamines as a novel class of ACK1 inhibitors” (Bioorg Med Chem Lett, 2008).

Assays:
Activated CDC42 kinase 1 [1] = target: T1, Activated CDC42 kinase 1 (Homo sapiens, UniProt Q07912); test: Inhibition of histidine-tagged ACK1 (amino acids 117 to 489) expressed in SF9 cells
Activated CDC42 kinase 1 [2] = target: T1, Activated CDC42 kinase 1; test: Inhibition of flag-tagged ACK1 autophosphorylation expressed in human 293 cells; type: cell-based, HEK293
Summary of the method: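 293 cells stably expressing Flag-ACK1 are detached with PBS/EDTA, washed, and pre-incubated in suspension with DMSO or compound. They are then re-plated for 2 h in medium with 10% FCS, with directly lysed cells as control. Autophosphorylation is read by anti-pTyr western blot after Flag IP, and IC50 determined.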

[3] = Clearance in Sprague-Dawley rat at 0.5 mg/kg, iv; type: ADME, organism-based; parameters: dose 0.5 mg/kg, route intravenous; settings: in vivo
Summary of the method: (§1)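 Male Sprague–Dawley rats received 0.5 mg/kg as an iv dose, with n = 3 animals per study. CL, Vss, MRT and AUC were derived from the plasma concentration profile.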

[4] = Volume of distribution at steady state in Sprague-Dawley rat at 0.5 mg/kg, iv; type: ADME, organism-based; parameters: dose 0.5 mg/kg, route intravenous; settings: in vivo, read-out: Vdss; summary of the method: as §1
[5] = Mean residence time in Sprague-Dawley rat at 0.5 mg/kg, iv; type: ADME, organism-based; parameters: dose 0.5 mg/kg, route intravenous; settings: in vivo; summary of the method: as §1
[6] = AUC in Sprague-Dawley rat at 0.5 mg/kg, iv; type: ADME, organism-based; parameters: dose 0.5 mg/kg, route intravenous; settings: plasma; summary of the method: as §1
[7] = target: Tyrosine-protein kinase Lck (Homo sapiens, UniProt P06239); test: Inhibition of LCK
[8] = target: Tyrosine-protein kinase BTK (Homo sapiens, UniProt Q06187); test: Inhibition of BTK
[9] = target: Vascular endothelial growth factor receptor 2 (Homo sapiens, UniProt P35968); test: Inhibition of KDR
Angiopoietin-1 receptor = Angiopoietin-1 receptor (Homo sapiens, UniProt Q02763); test: Inhibition of Tie2
[10] = target: T2, Tyrosine-protein kinase JAK3 (Homo sapiens, UniProt P52333); test: Inhibition of Jak3
T2 sequence (P52333 whole entry): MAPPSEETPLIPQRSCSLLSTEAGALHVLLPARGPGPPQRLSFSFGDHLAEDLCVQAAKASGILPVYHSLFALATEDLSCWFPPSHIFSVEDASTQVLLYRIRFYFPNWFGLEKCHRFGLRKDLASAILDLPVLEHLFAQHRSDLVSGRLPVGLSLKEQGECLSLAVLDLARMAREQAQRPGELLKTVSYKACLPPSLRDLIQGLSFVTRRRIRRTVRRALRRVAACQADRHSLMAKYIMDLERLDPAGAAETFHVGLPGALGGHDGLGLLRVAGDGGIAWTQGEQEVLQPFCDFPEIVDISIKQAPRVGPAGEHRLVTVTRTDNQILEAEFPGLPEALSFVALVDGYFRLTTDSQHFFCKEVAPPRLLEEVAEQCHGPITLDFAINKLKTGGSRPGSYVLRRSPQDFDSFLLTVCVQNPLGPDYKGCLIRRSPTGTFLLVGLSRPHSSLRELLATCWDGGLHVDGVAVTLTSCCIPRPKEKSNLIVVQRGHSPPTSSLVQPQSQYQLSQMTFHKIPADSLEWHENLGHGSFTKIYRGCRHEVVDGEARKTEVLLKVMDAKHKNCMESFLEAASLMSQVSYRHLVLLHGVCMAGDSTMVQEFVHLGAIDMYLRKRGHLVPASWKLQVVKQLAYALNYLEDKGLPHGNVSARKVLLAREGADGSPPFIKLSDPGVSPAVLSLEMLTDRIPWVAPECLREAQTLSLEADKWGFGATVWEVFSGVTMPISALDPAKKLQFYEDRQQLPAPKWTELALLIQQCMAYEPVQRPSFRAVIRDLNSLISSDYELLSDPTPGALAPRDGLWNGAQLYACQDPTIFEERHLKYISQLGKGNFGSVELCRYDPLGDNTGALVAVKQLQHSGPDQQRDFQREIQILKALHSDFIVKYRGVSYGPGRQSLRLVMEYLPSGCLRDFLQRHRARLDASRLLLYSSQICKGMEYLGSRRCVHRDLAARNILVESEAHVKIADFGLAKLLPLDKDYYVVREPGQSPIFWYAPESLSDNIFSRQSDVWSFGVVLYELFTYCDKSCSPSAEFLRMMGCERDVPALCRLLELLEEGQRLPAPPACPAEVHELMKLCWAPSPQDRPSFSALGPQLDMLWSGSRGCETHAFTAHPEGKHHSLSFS

[11] = Clearance in Sprague-Dawley rat at 0.4 mg/kg, iv; type: ADME, organism-based; parameters: dose 0.4 mg/kg, route intravenous; settings: in vivo
Summary of the method: (§2)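 Male Sprague–Dawley rats were dosed intravenously; clearance and AUC were taken from the plasma profile.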

[12] = AUC in Sprague-Dawley rat at 0.4 mg/kg, iv; type: ADME, organism-based; parameters: dose 0.4 mg/kg, route intravenous; settings: plasma; summary of the method: as §2
[13] = Oral bioavailability in Sprague-Dawley rat at 4 mg/kg; type: ADME, organism-based; settings: in vivo

Chain of Tyrosine-protein kinase Lck (P06239 whole entry): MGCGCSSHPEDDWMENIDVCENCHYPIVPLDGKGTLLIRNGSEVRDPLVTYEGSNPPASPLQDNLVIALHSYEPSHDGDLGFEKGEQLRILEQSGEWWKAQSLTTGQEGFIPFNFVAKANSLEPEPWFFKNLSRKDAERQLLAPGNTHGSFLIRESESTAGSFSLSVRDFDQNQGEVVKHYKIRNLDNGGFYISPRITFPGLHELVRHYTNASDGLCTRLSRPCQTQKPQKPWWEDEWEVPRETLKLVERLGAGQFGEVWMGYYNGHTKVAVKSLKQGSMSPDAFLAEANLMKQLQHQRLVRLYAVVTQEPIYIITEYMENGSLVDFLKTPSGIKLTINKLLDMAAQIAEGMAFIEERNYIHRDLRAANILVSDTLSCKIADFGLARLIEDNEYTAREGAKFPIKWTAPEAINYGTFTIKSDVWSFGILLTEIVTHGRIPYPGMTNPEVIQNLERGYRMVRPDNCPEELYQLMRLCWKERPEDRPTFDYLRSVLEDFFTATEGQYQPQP
Chain of Angiopoietin-1 receptor (Q02763 whole entry): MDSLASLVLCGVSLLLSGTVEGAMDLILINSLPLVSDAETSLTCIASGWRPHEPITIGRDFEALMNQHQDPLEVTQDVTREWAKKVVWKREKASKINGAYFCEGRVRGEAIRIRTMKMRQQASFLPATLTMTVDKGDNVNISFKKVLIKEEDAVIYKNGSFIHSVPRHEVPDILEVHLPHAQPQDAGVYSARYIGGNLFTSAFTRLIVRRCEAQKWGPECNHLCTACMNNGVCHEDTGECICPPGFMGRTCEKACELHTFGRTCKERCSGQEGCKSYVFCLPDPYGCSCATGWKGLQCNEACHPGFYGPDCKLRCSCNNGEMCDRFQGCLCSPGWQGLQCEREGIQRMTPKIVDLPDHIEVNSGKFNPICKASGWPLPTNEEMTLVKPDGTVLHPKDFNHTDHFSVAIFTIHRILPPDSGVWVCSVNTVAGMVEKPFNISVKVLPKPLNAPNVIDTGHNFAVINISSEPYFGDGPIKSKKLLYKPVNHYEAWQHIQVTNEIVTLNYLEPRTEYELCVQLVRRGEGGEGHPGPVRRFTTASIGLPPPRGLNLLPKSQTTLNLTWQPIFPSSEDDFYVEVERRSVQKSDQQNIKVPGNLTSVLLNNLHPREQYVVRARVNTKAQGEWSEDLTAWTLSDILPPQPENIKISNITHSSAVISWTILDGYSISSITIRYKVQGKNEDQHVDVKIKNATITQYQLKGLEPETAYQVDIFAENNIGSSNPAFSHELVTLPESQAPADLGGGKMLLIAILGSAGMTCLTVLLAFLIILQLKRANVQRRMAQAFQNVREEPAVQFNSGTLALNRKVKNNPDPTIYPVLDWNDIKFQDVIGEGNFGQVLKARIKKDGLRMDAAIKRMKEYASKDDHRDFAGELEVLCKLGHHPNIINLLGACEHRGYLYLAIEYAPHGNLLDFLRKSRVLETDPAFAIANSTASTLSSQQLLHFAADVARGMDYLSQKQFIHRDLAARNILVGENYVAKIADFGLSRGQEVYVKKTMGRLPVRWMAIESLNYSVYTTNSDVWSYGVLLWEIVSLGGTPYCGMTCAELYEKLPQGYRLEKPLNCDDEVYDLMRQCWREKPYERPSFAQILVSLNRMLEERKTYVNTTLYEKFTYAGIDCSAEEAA
Chain of Vascular endothelial growth factor receptor 2 (P35968 whole entry): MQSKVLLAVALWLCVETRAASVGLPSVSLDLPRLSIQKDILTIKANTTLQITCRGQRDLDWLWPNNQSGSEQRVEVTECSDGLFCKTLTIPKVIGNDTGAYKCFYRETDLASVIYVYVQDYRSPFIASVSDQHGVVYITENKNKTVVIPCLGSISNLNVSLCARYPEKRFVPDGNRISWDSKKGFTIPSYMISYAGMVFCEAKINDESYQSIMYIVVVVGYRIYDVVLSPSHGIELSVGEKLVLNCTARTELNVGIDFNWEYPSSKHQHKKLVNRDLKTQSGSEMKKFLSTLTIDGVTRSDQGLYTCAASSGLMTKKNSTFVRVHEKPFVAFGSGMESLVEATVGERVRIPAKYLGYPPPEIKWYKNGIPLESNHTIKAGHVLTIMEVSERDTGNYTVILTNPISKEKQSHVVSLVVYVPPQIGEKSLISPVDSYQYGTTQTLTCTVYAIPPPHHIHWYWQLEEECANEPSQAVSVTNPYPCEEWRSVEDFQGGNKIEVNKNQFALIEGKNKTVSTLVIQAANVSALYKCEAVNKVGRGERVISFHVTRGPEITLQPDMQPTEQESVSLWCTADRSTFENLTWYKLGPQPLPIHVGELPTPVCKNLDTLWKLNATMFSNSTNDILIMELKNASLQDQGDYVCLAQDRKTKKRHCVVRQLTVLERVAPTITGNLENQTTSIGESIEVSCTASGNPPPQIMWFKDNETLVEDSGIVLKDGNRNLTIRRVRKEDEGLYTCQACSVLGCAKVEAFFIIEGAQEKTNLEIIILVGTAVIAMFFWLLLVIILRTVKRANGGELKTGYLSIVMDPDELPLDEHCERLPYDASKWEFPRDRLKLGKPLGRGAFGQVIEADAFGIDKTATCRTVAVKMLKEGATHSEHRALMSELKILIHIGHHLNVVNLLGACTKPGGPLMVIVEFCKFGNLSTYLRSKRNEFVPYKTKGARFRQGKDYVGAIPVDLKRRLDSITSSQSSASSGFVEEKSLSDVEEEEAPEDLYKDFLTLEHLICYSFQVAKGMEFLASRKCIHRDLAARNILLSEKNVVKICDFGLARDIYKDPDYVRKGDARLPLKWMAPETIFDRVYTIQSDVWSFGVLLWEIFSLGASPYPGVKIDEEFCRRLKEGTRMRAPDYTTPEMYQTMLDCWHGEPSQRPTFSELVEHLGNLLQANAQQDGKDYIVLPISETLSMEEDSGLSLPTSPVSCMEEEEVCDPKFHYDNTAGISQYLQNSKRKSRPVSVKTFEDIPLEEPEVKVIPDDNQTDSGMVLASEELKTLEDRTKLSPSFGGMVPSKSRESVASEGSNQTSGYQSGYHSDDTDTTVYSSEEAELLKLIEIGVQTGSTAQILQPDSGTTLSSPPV
T1 sequence (Q07912 whole entry, the tested form may be a part): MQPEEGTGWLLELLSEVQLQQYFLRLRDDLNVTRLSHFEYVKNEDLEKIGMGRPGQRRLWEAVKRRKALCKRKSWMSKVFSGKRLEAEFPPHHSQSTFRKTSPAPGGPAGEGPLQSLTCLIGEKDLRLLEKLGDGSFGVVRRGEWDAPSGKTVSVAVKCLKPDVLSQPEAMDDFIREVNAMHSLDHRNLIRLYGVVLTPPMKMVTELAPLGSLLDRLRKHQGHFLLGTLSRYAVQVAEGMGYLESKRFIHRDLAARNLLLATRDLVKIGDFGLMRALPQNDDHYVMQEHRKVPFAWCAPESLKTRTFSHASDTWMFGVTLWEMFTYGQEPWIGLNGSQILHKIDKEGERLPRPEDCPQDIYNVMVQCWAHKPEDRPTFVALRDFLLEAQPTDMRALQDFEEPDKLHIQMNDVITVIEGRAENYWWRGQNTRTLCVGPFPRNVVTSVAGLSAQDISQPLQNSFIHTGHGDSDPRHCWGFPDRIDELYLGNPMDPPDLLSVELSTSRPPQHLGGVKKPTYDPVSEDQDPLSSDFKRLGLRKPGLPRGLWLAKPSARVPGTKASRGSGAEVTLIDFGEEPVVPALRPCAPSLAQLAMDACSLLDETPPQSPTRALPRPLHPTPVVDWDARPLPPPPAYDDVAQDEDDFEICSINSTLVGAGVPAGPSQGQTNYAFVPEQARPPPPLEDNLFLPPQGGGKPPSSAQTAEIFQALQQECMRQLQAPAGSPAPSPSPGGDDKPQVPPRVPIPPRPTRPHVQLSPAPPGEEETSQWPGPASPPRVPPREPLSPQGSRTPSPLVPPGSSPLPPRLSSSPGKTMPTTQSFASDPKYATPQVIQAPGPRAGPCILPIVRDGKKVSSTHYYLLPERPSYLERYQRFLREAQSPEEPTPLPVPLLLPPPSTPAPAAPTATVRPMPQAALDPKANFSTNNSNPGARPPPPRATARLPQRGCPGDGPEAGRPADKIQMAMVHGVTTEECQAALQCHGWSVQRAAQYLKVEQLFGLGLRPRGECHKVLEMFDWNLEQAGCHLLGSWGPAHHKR
Chain of Tyrosine-protein kinase BTK (Q06187 whole entry): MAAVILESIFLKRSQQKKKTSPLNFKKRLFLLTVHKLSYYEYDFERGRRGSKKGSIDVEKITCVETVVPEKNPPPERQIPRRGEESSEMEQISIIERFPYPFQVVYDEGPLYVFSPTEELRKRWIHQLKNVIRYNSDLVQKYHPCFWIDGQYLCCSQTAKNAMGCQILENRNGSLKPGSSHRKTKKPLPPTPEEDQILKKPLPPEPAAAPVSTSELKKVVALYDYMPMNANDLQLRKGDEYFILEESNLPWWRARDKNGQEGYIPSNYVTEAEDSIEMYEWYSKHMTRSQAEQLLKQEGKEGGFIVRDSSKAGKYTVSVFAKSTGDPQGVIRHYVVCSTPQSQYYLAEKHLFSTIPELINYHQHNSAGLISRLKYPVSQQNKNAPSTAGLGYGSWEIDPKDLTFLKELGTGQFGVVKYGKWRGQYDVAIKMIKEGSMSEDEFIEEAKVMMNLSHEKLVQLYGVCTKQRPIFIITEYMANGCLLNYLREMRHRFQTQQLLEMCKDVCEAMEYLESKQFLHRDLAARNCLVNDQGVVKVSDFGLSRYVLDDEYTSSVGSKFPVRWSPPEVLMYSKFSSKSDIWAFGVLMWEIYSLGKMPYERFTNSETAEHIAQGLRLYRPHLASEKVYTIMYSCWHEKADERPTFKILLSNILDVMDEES

Compound	Ki (Activated CDC42 kinase 1 [1])	IC50 (Activated CDC42 kinase 1 [2])	also measured
COC(C)(C)CCn1nc(Nc2c(C)cccc2C)c2cnc(Nc3ccc(OCCN4CCCC4)cc3)nc21	3 nM	20 nM	Ki [7]: 0.04 nM; Ki [8]: 0.25 nM; Ki [9]: 1590 nM; Ki (Angiopoietin-1 receptor): 1160 nM; Ki [10]: 170 nM
CCOc1ccccc1Oc1nc(Nc2ccc(N3CCNCC3)cc2)ncc1C(=O)Nc1c(C)cccc1C	20 nM	100 nM	clearance [11]: 63.3 mL/min/kg; AUC [12]: 76 ng·h/mL; Ki [7]: 13 nM; Ki [8]: 78 nM; Ki [9]: > 25000 nM; Ki (Angiopoietin-1 receptor): > 8300 nM; Ki [10]: 74 nM
COC(C)(C)CCn1nc(Nc2c(C)cc(C)cc2C)c2cnc(Nc3ccc(N4CCN(C)CC4)cc3)nc21	12 nM	50 nM	
OC[C@H](O)CCn1nc(Nc2c(Cl)cccc2Cl)c2cnc(Nc3ccccc3)nc21	10 nM	20 nM	bioavailability [13]: 30%
CN1CCN(CCn2nc(Nc3c(Cl)cccc3Cl)c3cnc(Nc4ccccc4)nc32)CC1	10 nM	30 nM	
Cc1cccc(C)c1Nc1nn(CC[C@@H](O)CN(C)C)c2nc(Nc3ccccc3)ncc12	80 nM	190 nM	
COC(C)(C)CCn1nc(Nc2c(C)cccc2C)c2cnc(Nc3ccc(N4CCNCC4)cc3)nc21			clearance [3]: 95 mL/min/kg; Vd [4]: 20.3 L/kg; MRT [5]: 3.5 h; AUC [6]: 104 ng·h/mL
COC(C)(C)CCn1nc(Nc2c(C)cc(C)cc2C)c2cnc(Nc3ccccc3)nc21	> 2500 nM		
CN(C)CCCn1nc(Nc2c(Cl)cccc2Cl)c2cnc(Nc3ccccc3)nc21	5 nM	20 nM	
COC(C)(C)CCn1nc(Nc2c(Cl)cccc2Cl)c2cnc(Nc3ccc(N4CCNCC4)cc3)nc21	12 nM	10 nM	clearance [3]: 70 mL/min/kg; Vd [4]: 15.4 L/kg; MRT [5]: 3.6 h; AUC [6]: 117 ng·h/mL
CN(C)[C@@H]1CCN(CCn2nc(Nc3c(Cl)cccc3Cl)c3cnc(Nc4ccccc4)nc32)C1	10 nM	20 nM	
COC(C)(C)CCn1nc(Nc2c(C)cccc2C)c2cnc(Nc3ccc(OCCN4CCCC4)c(F)c3)nc21	3 nM	20 nM	Ki [7]: 11 nM; Ki [8]: 125 nM; Ki [9]: > 12500 nM; Ki (Angiopoietin-1 receptor): > 2500 nM; Ki [10]: > 12500 nM
COC(C)(C)CCn1nc(Nc2c(Cl)cccc2Cl)c2cnc(Nc3ccc(OCCN4CCCC4)c(F)c3)nc21	2 nM	30 nM	clearance [3]: 48.3 mL/min/kg; Vd [4]: 7.7 L/kg; MRT [5]: 2.7 h; AUC [6]: 174 ng·h/mL
COC(C)(C)CCn1nc(Nc2c(C)cc(F)cc2C)c2cnc(Nc3ccc(N4CCN(C)CC4)cc3)nc21	10 nM	20 nM	
OC[C@H]1CCCN1CCn1nc(Nc2c(Cl)cccc2Cl)c2cnc(Nc3ccccc3)nc21	30 nM	50 nM	

Continued, in another order:

Ki (Activated CDC42 kinase 1 [1])	IC50 (Activated CDC42 kinase 1 [2])	Compound	also measured
3 nM	60 nM	COC(C)(C)CCn1nc(Nc2c(C)cccc2C)c2cnc(Nc3ccc(OCCCN4CCCCC4)c(F)c3)nc21	clearance [3]: 58.3 mL/min/kg; Vd [4]: 7.5 L/kg; MRT [5]: 2 h; AUC [6]: 148 ng·h/mL
100 nM	300 nM	Cc1cccc(C)c1Nc1nn(CCCN2CCCC2)c2nc(Nc3ccccc3)ncc12	
30 nM	60 nM	Cc1cccc(C)c1Nc1nn(CC[C@@H](O)CO)c2nc(Nc3ccccc3)ncc12	
50 nM	30 nM	ON1CCN(CCn2nc(Nc3c(Cl)cccc3Cl)c3cnc(Nc4ccccc4)nc32)CC1	
> 4000 nM		COC(C)(C)CCn1nc(Nc2ccccc2)c2cnc(Nc3ccccc3)nc21	
40 nM	140 nM	CCN(CC)CCCn1nc(Nc2c(C)cccc2C)c2cnc(Nc3ccccc3)nc21	
5 nM	140 nM	CN(C)CCn1nc(Nc2c(Cl)cccc2Cl)c2cnc(Nc3ccccc3)nc21	
3 nM	20 nM	COC(C)(C)CCn1nc(Nc2c(C)cccc2C)c2cnc(Nc3ccccc3)nc21	
7 nM	40 nM	COC(C)(C)CCn1nc(Nc2c(Cl)cccc2Cl)c2cnc(Nc3ccccc3)nc21	
2 nM	20 nM	COC(C)(C)CCn1nc(Nc2c(C)cccc2C)c2cnc(Nc3ccc(N4CCN(C)CC4)cc3)nc21	
30 nM	90 nM	CN(C)C(=O)Cn1nc(Nc2c(Cl)cccc2Cl)c2cnc(Nc3ccccc3)nc21	
400 nM	2100 nM	COC(C)(C)CCn1nc(Nc2ccccc2)c2cnc(Nc3ccc(N4CCN(C)CC4)cc3)nc21	
50 nM	70 nM	Cc1cccc(C)c1Nc1nn(CCN2CCOCC2)c2nc(Nc3ccccc3)ncc12	
70 nM	140 nM	O=C(Cn1nc(Nc2c(Cl)cccc2Cl)c2cnc(Nc3ccccc3)nc21)N1CCOCC1	
26 nM	5500 nM	COC(C)(C)CCn1nc(Nc2c(C)cc(F)cc2C)c2cnc(Nc3ccccc3)nc21	
30 nM	40 nM	Cc1cccc(C)c1Nc1nn(CCCN(C)C)c2nc(Nc3ccccc3)ncc12	
